Structures are written as SMILES. Active and inactive are the calls of the source.

From ChEMBL document CHEMBL1156154, “Heterocyclic fused pyridone carboxylic acid M(1) positive allosteric modulators” (Bioorg Med Chem Lett, 2010) come the findings set out here.

The target of data set [1] is T1, Muscarinic acetylcholine receptor M4 (Homo sapiens) (UniProt P08173).
T1 sequence (whole entry): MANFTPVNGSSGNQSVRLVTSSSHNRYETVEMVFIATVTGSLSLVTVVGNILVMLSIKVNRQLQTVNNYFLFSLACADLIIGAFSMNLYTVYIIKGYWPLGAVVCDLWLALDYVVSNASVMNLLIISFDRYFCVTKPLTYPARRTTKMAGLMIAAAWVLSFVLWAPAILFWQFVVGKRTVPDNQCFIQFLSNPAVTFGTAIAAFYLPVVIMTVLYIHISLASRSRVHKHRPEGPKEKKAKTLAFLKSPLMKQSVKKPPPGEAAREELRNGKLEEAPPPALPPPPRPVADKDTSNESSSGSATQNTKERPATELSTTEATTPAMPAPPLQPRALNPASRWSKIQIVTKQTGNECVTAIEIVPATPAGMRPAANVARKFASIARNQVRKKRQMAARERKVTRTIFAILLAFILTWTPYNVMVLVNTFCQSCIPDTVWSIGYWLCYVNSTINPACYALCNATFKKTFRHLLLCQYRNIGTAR
The experiment in a line: Positive allosteric modulator activity at human muscarinic M4 receptor expressed in CHO cells assessed as effect on acetylcholine-induced intracellular calcium mobilization by FLIPR assay. In kind it is functional, cell-based.

Data set [2] is described as follows: Ratio of drug level in CSF to fraction unbound in plasma in P-glycoprotein deficient mouse. The class given is ADME. The settings on record: in vivo. In a few lines: (§1)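 CF-1 wild-type and P-gp knockout mice were dosed, and plasma and CSF were taken 30 min later. The CSF to unbound plasma ratio was then calculated.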
For the next data set, the system named is Cerebrospinal fluid. Description: Drug level in Sprague-Dawley rat CSF at 10 mg/kg, po. In kind it is ADME, organism-based. Further details: dose 10 mg/kg, route oral. To be noted: in vivo, read-out: Drug uptake.
Data set [3] can be described thus: Clearance in rat at 10 mg/kg, po and 2 mg/kg, iv. The class given is ADME, organism-based. To be noted: in vivo. In a few lines: (§2)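 Rat pharmacokinetics, oral dosing at 10 mpk and intravenous dosing at 2 mpk. Bioavailability, half-life and clearance derived from these profiles.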
Data set [4] is described as follows: Ratio of drug level in CSF to fraction unbound in plasma in CF-1 mouse. In kind it is ADME. To be noted: in vivo. In a few lines: as §1
Data set [5] is described as follows: Ratio of drug level in CSF to fraction unbound in plasma in rat. In kind it is ADME. To be noted: in vivo. Summed up:
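Sprague–Dawley rats dosed orally at 10 mg/kg in 0.5% methocel. CSF level divided by unbound plasma level. Unbound fraction comes from rat plasma protein binding by equilibrium dialysis.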

Data set [6] is described as follows: Bioavailability in rat at 10 mg/kg, po and 2 mg/kg, iv. To be noted: in vivo. The class given is ADME, organism-based. In a few lines: as §2
Data set [7] concerns the target T2, Muscarinic acetylcholine receptor M2 (Homo sapiens) (UniProt P08172).
T2 sequence (whole entry): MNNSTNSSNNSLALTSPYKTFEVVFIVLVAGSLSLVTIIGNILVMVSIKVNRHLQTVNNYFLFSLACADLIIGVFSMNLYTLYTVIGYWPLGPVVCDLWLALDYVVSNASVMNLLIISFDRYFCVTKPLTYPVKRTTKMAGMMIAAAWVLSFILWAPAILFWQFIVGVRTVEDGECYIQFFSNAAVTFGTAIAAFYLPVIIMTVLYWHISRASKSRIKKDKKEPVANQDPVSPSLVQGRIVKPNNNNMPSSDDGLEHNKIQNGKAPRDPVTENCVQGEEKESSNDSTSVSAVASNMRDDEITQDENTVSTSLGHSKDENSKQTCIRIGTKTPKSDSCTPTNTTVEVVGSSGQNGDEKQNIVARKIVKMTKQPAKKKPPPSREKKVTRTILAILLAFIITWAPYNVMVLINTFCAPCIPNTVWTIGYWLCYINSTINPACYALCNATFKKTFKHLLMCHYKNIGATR
The experiment in a line: Positive allosteric modulator activity at human muscarinic acetylcholine M2 receptor expressed in CHO cells assessed as effect on acetylcholine-induced intracellular calcium mobilization by FLIPR assay. The class given is functional, cell-based. (In general: Calcium flux is commonly read through the fluorescence of an indicator in the cells.)

Data set [8] is described as follows: Half life in rat at 10 mg/kg, po and 2 mg/kg, iv. The class given is ADME, organism-based. The settings on record: in vivo. In a few lines:
as §2

Data set [9] deals with T3, Muscarinic acetylcholine receptor M1 (Homo sapiens) (UniProt P11229).
T3 sequence (whole entry): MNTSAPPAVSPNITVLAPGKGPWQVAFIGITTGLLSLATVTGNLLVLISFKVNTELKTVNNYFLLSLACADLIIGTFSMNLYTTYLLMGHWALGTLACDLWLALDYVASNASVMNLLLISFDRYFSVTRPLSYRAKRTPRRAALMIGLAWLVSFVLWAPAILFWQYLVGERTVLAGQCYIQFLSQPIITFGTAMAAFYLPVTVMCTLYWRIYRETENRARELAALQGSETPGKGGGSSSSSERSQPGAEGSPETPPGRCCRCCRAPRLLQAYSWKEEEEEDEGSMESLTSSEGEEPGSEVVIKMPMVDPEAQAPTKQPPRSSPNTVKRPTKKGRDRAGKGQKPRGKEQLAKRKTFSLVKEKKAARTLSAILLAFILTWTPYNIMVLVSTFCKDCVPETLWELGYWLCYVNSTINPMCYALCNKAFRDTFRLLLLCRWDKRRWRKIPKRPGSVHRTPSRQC
Description: Positive allosteric modulator activity at human muscarinic M1 receptor expressed in CHO cells assessed as effect on acetylcholine-induced intracellular calcium mobilization by FLIPR assay. The class given is functional, cell-based. In a few lines: (§3)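 CHO cells expressing human M1 were run with an EC20 concentration of acetylcholine. Calcium mobilization was read on a FLIPR384. Potency is reported as the inflection point. Percent max is the compound plus EC20 ACh response relative to the maximal acetylcholine effect.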

Data set [10] addresses Muscarinic acetylcholine receptor M3 (Homo sapiens) (UniProt P20309). Description: Positive allosteric modulator activity at human muscarinic M3 receptor expressed in CHO cells assessed as effect on acetylcholine-induced intracellular calcium mobilization by FLIPR assay. In kind it is functional, cell-based.
Data set [11] is described as follows: Ratio of drug level in brain to plasma in Sprague-Dawley rat at 10 mg/kg, po. The class given is ADME, organism-based. Further details: dose 10 mg/kg, route oral.
The species named for the next data set is Mus musculus. Description: Effect on behavioral activity in mouse contextual fear conditioning model assessed as episodic memory. In kind it is functional, organism-based.
Data set [12] is described as follows: Plasma protein binding in rat serum by equilibrium dialysis method. A general note: In equilibrium dialysis free small molecules cross a membrane that holds back macromolecules.
Another data set deals with Rattus norvegicus. The experiment in a line: Plasma concentration in Sprague-Dawley rat at 10 mg/kg, po. In kind it is ADME, organism-based. Further details: dose 10 mg/kg, route oral. To be noted: in vivo.
A further data set concerns Brain. The experiment in a line: Drug level in Sprague-Dawley rat brain at 10 mg/kg, po. To be noted: in vivo, read-out: Drug uptake. The class given is ADME, organism-based. The arrangement: dose 10 mg/kg, route oral.
Data set [13] can be described thus: Plasma protein binding in human serum by equilibrium dialysis method.
Data set [14] concerns the target T3, Muscarinic acetylcholine receptor M1 (Homo sapiens). The experiment in a line: Positive allosteric modulator activity at human muscarinic M1 receptor expressed in CHO cells assessed as effect on acetylcholine-induced intracellular calcium mobilization by FLIPR assay relative to acetylcholine. In kind it is functional, cell-based. Summed up: as §3

Chain of Muscarinic acetylcholine receptor M3 (Homo sapiens) (P20309 whole entry, looked up): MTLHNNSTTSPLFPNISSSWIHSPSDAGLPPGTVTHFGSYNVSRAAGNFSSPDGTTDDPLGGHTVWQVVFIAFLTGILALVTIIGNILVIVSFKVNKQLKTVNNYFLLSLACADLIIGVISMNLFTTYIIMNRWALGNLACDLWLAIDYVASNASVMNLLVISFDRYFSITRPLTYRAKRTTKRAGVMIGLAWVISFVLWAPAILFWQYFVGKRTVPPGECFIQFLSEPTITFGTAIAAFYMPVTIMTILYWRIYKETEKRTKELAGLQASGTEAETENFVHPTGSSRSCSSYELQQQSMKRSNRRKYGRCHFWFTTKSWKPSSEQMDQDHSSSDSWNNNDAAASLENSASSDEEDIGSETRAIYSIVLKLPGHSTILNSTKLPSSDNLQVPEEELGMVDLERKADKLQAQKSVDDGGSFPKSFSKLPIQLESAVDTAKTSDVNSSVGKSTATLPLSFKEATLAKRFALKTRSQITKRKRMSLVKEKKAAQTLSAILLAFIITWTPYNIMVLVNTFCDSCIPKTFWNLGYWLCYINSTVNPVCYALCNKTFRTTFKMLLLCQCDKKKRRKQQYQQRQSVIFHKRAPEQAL

As usually defined, the bioavailability is the share of a dose that reaches the circulation, judged against a reference dose that is usually intravenous. In general, half-life refers to the time needed for the level to fall by half in the phase considered. As usually defined, the Kp is the ratio of the level in a tissue or fluid to that in plasma or blood. A word on the fraction unbound: it is free concentration divided by total concentration. Higher therefore signals weak binding. Take `O=C(O)c1cn(Cc2ccc(-n3cccn3)cc2)c2ccsc2c1=O`: the result (in data set [1]; in data set [7]; in [10]; in the data set filed under Mus musculus) was inactive. In addition, the Ratio in data set [2] is reported as 0.16; in data set [4], 0.05; in data set [5] it was 0.21. Also, the concentration in the data set on Cerebrospinal fluid was 123 nM; in the data set with Rattus norvegicus it was 4.24 µM; with Brain it was 316 nM. Also, the clearance in data set [3] stood at 6.8 mL/min/kg. For the same compound, the bioavailability in data set [6] worked out at 33%. For the same compound, the half-life in data set [8] was 222 min. Moreover, the IP in [9] was 0.52 µM. Also, in [11], the Kp was 0.07. Also, the results for the fraction unbound in data set [12] and in [13] were 0.132 and 0.14, respectively.
One may read the Emax as the greatest response seen or fitted, relative to the assay's reference. Take `O=C(O)c1cn(Cc2ccc(-c3ccccc3)cc2)c2sccc2c1=O`: the result in data set [1], in data set [7] and in data set [10] was inactive. Also, in data set [14], the Emax amounted to 78%. Further, in data set [9], the IP worked out at 0.37 µM. Further, the figures for the fraction unbound in data set [12] and in data set [13] were 0.004 and 0.007, respectively.
As for `O=C(O)c1cn(Cc2ccc(-c3ccccc3)cc2)c2ncccc2c1=O`, the result in data set [1], in data set [7] and in data set [10] was inactive. Further, the Emax in data set [14] came to 56%. For the same compound, the IP in data set [9] is 0.58 µM. Besides, the figures for the fraction unbound in data set [12] and in [13] were 0.003 and 0.008, respectively.
Consider `O=C(O)c1cn(Cc2ccc(-c3ccccc3)cc2)c2nccnc2c1=O`, for which the outcome in data set [1], in [7] and in data set [10] was inactive. Further, the Emax in data set [14] stood at 96%. In addition, in data set [9], the IP stood at 0.78 µM. In addition, the fraction unbound in [12] and in data set [13] was 0.023 in each case.
With `Cc1ccn(-c2ccc(Cn3cc(C(=O)O)c(=O)c4ccncc43)cc2)n1`, the outcome in data set [1], in data set [7] and in data set [10] was inactive. Besides, the results for the concentration in the data set on Cerebrospinal fluid, in the data set on Rattus norvegicus and in the data set on Brain were 24 nM, 78.5 µM and 1200 nM, respectively. The Ratio in data set [5] was found to be 0.03. Further, the IP in [9] was 0.25 µM. Moreover, in data set [11], the Kp amounted to 0.15. Further, the fraction unbound is 0.011 in [12] and 0.125 in data set [13].
For `Cn1cc(-c2ccc(Cn3cc(C(=O)O)c(=O)c4sccc43)nc2)cn1`, the outcome in data set [1], in data set [7] and in [10] was inactive. The concentration with Cerebrospinal fluid was determined as 42 nM; with Rattus norvegicus, 9.42 µM; in the data set with Brain, 159 nM. Moreover, in data set [5], the Ratio is on record as 0.05. Further, the IP in data set [9] is 0.34 µM. The Kp in [11] is 0.02. Also, the fraction unbound in data set [12] is 0.094; in data set [13], 0.279.
On to `O=C(O)c1cn(Cc2ccc(-c3ccccc3)cc2)c2ccsc2c1=O`, for which the result in data set [1], in [7] and in data set [10] was inactive. For the same compound, in data set [14], the Emax is 90%. Moreover, in [9], the IP stood at 0.15 µM. Further, the fraction unbound in data set [12] is 0.008; in [13], 0.013.
